≈ marks a conversion by molar mass, not a printed value. Calls of active or inactive are those of the source. The calls are words filed in the database; no cut-off is given here. Residues, ends and D or L forms follow the SMILES beside them.
Tests used:
Plutella xylostella [1] = assay: Insecticidal activity against Plutella xylostella (diamondback moth) fourth-instar larvae fed on cabbage leaves soaked in compound solutions measured 48 hr post compound treatment by leaf-dipping method; format: functional
Outline: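 Leaf-dip feeding assay: Chinese cabbage pieces (1 cm2) soaked 5 min in test solutions at predetermined concentrations, briefly dried in the dark, then fed to P. xylostella larvae (field-origin colony reared on cabbage at 25 ± 1°C, 16:8 h light:dark). Three replicates of 10 larvae per dose. Mortality scored at 48 h; dead = no coordinated movement when prodded. Dose-mortality curves give LC50.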

[2] = (§1) Inhibition of PLA2 in hemocytes of Spodoptera exigua fifth-instar larvae using pyrene-labeled phospholipid substrate by spectrofluorometry; format: cell-based; conditions: read-out: I50
Outline: (§2)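 PLA2 from fifth-instar S. exigua hemocytes: hemolymph spun 500 × g 10 min, hemocytes sonicated in PBS, 12,500 × g 10 min 4°C supernatant. Enzyme (10 μg) preincubated with 10 μl sample, 25°C, 10 min; pyrene-labeled phosphatidylcholine substrate added with BSA and CaCl2 in PBS pH 7.4; residual activity by fluorescence, ex 348/em 390 nm. Triplicate independent samplings; I50 derived.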

Spodoptera exigua [3] = assay: as §1; format: cell-based; outline: as §2
Plutella xylostella [4] = assay: Potentiation of 1000 ppm Bacillus thuringiensis-induced pathogenicity against Plutella xylostella (diamondback moth) fourth-instar larvae at 10000 ppm measured 48 hr post compound treatment; format: functional, organism-based
Outline: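 P. xylostella larvae fed Chinese cabbage pieces (1 cm2) dipped 5 min in test solutions together with commercial B. thuringiensis subsp. kurstaki, briefly dried in dark. Mortality at 48 h, with dead meaning no coordinated movement on probing; 10 larvae per replicate, three replicates; arcsine-square-root transformed, LSD test.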

Spodoptera exigua [5] = assay: Inhibition of immune responses in Spodoptera exigua fifth-instar larvae assessed as inhibition of hemocytic nodulation in response to Escherichia coli challenge by stereomicroscopy; format: functional, organism-based; conditions: read-out: I50
Outline: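 Fifth-instar S. exigua injected with E. coli (3.2 × 10^4 cells) mixed with compound in 10 μl; after 8 h at 25°C melanized nodules counted under stereomicroscope at ×50. Three replicates; I50 derived.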

[6] = tested on: Phenoloxidase (Spodoptera exigua); assay: Inhibition of phenoloxidase activity in hemolymph of Spodoptera exigua fifth-instar larvae using DOPA substrate

Compound	LC50 (Plutella xylostella [1]) [µg/mL]	IC50 [2] [µM]	inhibition (Spodoptera exigua [3])	Activity (Plutella xylostella [4])	IC50 (Spodoptera exigua [5]) [µM]	inhibition [6]
O=C1N[C@@H](Cc2ccc(O)cc2)C(=O)N2CCC[C@@H]12	5950 (≈ 22.9 mM)	47.8	Dose-dependent effect	Active	37.7	–
CC(=O)N[C@@H](Cc1ccccc1)C(=O)NCC(=O)N[C@H](C(=O)O)C(C)C (Ac-Phe-Gly-Val-OH)	8350 (≈ 23 mM)	428	Dose-dependent effect	Active	423	Dose-dependent effect
O=C(O)[C@H](Cc1ccc(O)cc1)NC(=O)[C@@H]1CCCN1 (H-Pro-Tyr-OH)	7690 (≈ 27.6 mM)	522	Dose-dependent effect	Active	473	Dose-dependent effect
CC(=O)/C=C/c1ccccc1 [BUTENONE]	–	–	Dose-dependent effect	Active	–	–
O=C(O)CCc1ccc(O)cc1 [HYDROXYPHENYL PROPIONIC ACID]	6640 (≈ 40 mM)	49.5	Dose-dependent effect	Active	58.7	Dose-dependent effect
c1ccc2[nH]ccc2c1 [INDOLE]	6270 (≈ 53.6 mM)	64.9	Dose-dependent effect	Active	52.9	–
O=C1Cc2ccccc2N1 [OXINDOLE]	4830 (≈ 36.3 mM)	46.2	Dose-dependent effect	Active	32.3	Dose-dependent effect

From ChEMBL document CHEMBL3046821, “Phospholipase A2 inhibitors synthesized by two entomopathogenic bacteria, Xenorhabdus nematophila and Photorhabdus temperata subsp. temperata” (Appl Environ Microbiol, 2012)
